Assay results pooled from the literature.
Protocols differ between the studies behind these lines.
Target: Homeodomain-interacting protein kinase 4 (HIPK4, Homo sapiens, UniProt Q8NE63)
One construct used (Q8NE63 1-616): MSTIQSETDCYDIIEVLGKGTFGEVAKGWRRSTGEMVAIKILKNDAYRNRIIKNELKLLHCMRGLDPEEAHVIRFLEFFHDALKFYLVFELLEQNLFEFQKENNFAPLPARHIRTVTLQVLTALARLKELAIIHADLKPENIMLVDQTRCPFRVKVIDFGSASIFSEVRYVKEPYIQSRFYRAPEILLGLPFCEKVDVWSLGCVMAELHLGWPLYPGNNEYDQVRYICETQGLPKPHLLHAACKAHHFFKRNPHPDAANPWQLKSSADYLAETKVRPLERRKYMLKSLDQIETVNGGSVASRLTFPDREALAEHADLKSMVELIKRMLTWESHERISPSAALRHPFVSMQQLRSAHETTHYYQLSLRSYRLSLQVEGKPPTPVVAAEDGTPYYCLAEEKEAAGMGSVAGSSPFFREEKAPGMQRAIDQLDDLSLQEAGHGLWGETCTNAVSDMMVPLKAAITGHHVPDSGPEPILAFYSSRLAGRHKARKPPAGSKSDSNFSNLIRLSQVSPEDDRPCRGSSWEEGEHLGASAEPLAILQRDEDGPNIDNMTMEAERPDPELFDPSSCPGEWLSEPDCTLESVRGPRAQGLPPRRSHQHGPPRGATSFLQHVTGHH

c1cnn2ncc(-c3ccnc(N4CCC45COC5)n3)c2c1
remaining binding (binding; 1 µM): 87%

O=C(NCCCN1CCOCC1)c1ccc(Nc2ncc(Cl)c(-c3ccc(Cl)s3)n2)cc1
remaining binding (binding; competition with immobilised ligand; 1 µM): 14%

CN(CCCC(F)(F)F)c1nccc(-c2cnn3ncccc23)n1
remaining binding (binding; 1 µM): 95%

COc1cnc(Nc2cccc(S(N)(=O)=O)c2)nc1N1CCN(c2ccccc2)C(=O)C1
remaining binding (binding; competition with immobilised ligand; 1 µM): 91%

C[C@@H]1CN(c2cc(-c3n[nH]c4ccc(OC5(C)CC5)cc34)ncn2)C[C@H](C)O1
remaining binding (cell-free assay; competition with immobilised ligand; 0.1 µM): 97%

Cc1cnc(Nc2ccc(C(=O)N3CCC(N4CCCC4)CC3)cc2)nc1-c1cc2ccccc2s1
remaining binding (binding; competition with immobilised ligand; 1 µM): 1.3%

Nc1c(C(=O)NCc2ccc(C(=O)NCCCC3CCCCC3)cc2)cnn1-c1ccccc1
remaining binding (cell-free assay; competition with immobilised ligand; 0.1 µM): 100%

C[C@H]1CCN(c2nccc(-c3cnn4ncccc34)n2)C1
remaining binding (binding; 1 µM): 80%

c1cncc(-c2cccc(Nc3nccc(NC4CCCCC4)n3)c2)c1
remaining binding (binding; competition with immobilised ligand; 10 µM): 22%

CN(c1nccc(-c2cnn3ncccc23)n1)C1CC1
remaining binding (binding; 1 µM): 99%

O=C(c1ccc(Nc2ncc(Cl)c(-c3cc4ccccc4s3)n2)cc1)N1CCC(N2CCCC2)CC1
remaining binding (binding; competition with immobilised ligand; 1 µM): 2.5%

CN(C)CC#Cc1ccc(OCCCc2sc(N3CCc4cccc(C(=O)Nc5nc6ccccc6s5)c4C3)nc2C(=O)O)c(F)c1
remaining binding (cell-free assay; competition with immobilised ligand; 1 µM): 100%

N[C@H]1CCN(c2nccc(-c3cnn4ncccc34)n2)C1
remaining binding (binding; 1 µM): 33%

O=C(Nc1c[nH]nc1C(=O)NC1CCNCC1)c1cc(F)cc(F)c1
remaining binding (binding; competition with immobilised ligand; 1 µM): 59%

Cn1cc(Cl)c2c(Oc3c(F)cc(Nc4cc(Cl)nc(N)n4)cc3F)ccnc21
remaining binding (cell-free assay; competition with immobilised ligand; 0.1 µM): 100%

CC1CCCN1c1nccc(-c2cnn3ncccc23)n1 (stereo not shown)
remaining binding (binding; 1 µM): 97%

Cc1c[nH]c2nccc(Oc3c(F)cc(Nc4cc(Cl)nc(N)n4)cc3F)c12
remaining binding (cell-free assay; competition with immobilised ligand; 0.1 µM): 100%

CNC(=O)[C@@H]1CC[C@@H](n2c(-c3ccc4cnccc4c3)nc3ccc(C(=O)NCc4cccc(C(N)=O)c4)cc32)C1
remaining binding (binding; competition with immobilised ligand; 1 µM): 100%

Cc1cc(C)c(-n2ccn3nc(-c4cccnc4)cc23)cc1NC(=O)c1cc(C#N)cc(S(F)(F)(F)(F)F)c1
remaining binding (cell-free assay; competition with immobilised ligand; 0.1 µM): 95.6%

CCN1CCN(Cc2ccc(C(=O)Nc3ccc(C)c(Oc4ccc5c(c4)CC(=O)N5)c3)cc2C(F)(F)F)CC1
remaining binding (binding; competition with immobilised ligand; 1 µM): 100%

O=C(O)[C@H]1[C@H](Cn2nnc3ccccc3c2=O)CC[C@@H]1C(=O)c1ccc(OCCC2CCOCC2)cc1
remaining binding (cell-free assay; competition with immobilised ligand; 1 µM): 100%

CN(C)c1nccc(-c2cnn3ncccc23)n1
remaining binding (binding; 1 µM): 75%
